# Shown are actives, neighbours in structure and some others; about 1.7% of the full set was active somewhere.
# Neddylation inh = cullin neddylation inhibition | TR-FRET cullin neddylation, biochemical | calls only at 25 µM | hit rate 0.58% among 360,000 | AID 651699; in the data active = inhibition above about 36%
# VIM-2 inh = inhibitors of Pseudomonas aeruginosa VIM-2 metallo-beta-lactamase. purified VIM-2, nitrocefin hydrolysis, epi-absorbance fluorescence. hit rate 0.89% among 290,000. inhibition, % at 5.6 µM. AID 1527;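 active = inhibition above the mean of all tested compounds plus 3 SD, cutoff set per screening run, cut at about 7.5% in these data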;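 note: red hydrolysis product quenches plate fluorescence so inhibitors raise well fluorescence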
# IMP-1 inh = blocks Pseudomonas aeruginosa IMP-1 metallo-beta-lactamase; hit rate 0.45% among 290,000; purified IMP-1, nitrocefin hydrolysis, epi-absorbance fluorescence; inhibition, % at 5.6 µM;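 active = inhibition above the mean plus 3 SD of all compounds in the same screening run, cut at about 4.5% in these data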
#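 Test system: recombinant IMP-1 enzyme, purified / Medium: HEPES buffer pH 7.1 with ZnSO4 and Brij 35 / Doses: single dose, 5.6 µM / Times: 25 °C, 15 min preincubation, 25 min reaction / Detection: Epi-absorbance via hydrolysed-nitrocefin quenching of white-plate fluorescence, 480/530 nm, EDTA stop / Evaluation: percent inhibition from optical density relative to buffer-blank wells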
# PolyA inhibitor = inhibitors of polyadenylation in S. cerevisiae. S. cerevisiae SKY197-pL101 polyadenylation reporter, beta-gal luminescence; efflux-impaired pdr1/pdr3 knockout yeast; score 100 = 6 SD above DMSO. activity score, % at 12 µM. hit rate 0.02% among 300,000. AID 1875;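 active = lowest replicate activity score at least 50, where 100 means six control SD above control mean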;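 note: yeast exposed to compound for 9 h at 30 °C; higher score means more reporter readthrough which indicates perturbed polyadenylation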
# proCasp7 act = counter-screen: procaspase-7 (human) activation | hit rate 0.093% among 330,000 | activation, % at 8.5 µM | P55210 | recombinant procaspase-7, Ac-DEVD-pNA absorbance 405 nm; D23A/D198A/D206A triple mutant, cannot self-cleave; scale: DMSO 0, 5 µM enzyme 100;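 active = percent activation above the screen-wide mean plus 3 SD, cut at about 25% in these data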
# Target sequence (P55210 whole entry D23A/D198A/D206A): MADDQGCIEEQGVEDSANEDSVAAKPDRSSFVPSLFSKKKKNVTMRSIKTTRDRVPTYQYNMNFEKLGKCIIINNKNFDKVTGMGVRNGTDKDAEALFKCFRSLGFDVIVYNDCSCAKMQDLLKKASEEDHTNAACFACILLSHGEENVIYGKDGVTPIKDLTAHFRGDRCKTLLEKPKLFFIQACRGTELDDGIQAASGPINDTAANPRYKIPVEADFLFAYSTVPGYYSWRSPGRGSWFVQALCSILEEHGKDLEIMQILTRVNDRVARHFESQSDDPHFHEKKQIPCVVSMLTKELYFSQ
#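 buffer or medium = Zinc-free HEPES/NaCl buffer, pH 7.4 | material = Procaspase-7 triple mutant (PC-7 D3A) | input = 2 µM procaspase-7 mutant as dispensed | signal = Epi-absorbance of released pNA at 405 nm, two timepoints | timing = 1 h preincubation, 2 h reaction | replicates = singlicate compound testing | evaluation = % activation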
# proCasp3 act = procaspase-3 (human) activation. activation, % at 8.5 µM. hit rate 0.11% among 330,000. P42574. recombinant procaspase-3 D3A, Ac-DEVD-pNA absorbance 405 nm. AID 463141;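 active = activation above the mean of all tested compounds plus 3 SD, cut at about 21% in these data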
# Target sequence (P42574 whole entry D9A/D28A/D175A): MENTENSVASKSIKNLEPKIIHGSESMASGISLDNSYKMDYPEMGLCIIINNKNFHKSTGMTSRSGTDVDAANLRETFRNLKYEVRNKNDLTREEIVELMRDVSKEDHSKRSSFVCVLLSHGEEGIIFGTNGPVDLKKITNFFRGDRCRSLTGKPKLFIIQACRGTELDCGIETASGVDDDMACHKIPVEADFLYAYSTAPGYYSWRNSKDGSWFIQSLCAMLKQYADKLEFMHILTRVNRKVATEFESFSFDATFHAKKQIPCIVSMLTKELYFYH
#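 Assay system: Autoprocessing-dead procaspase-3 D3A mutant enzyme; also added: Ac-DEVD-pNA; doses: one concentration, 8.5 µM nominal, 0.8% DMSO; times: 1 h compound preincubation, 2 h substrate hydrolysis at 25 °C; technique: 405 nm absorbance of p-nitroaniline, reads at 0 and 120 min; measure: % activation between DMSO and enzyme-spiked controls; repeats: single replicate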
# Hits are given with their value; . = inactive; ? = inconclusive; / = no result shown; + = active, no number.
SMILES,Neddylation inh,VIM-2 inh,IMP-1 inh,PolyA inhibitor,proCasp7 act,proCasp3 act
O=Cc1coc2ccc3ccccc3c2c1=O,.,.,36,.,.,.
Cc1ccc2nc(CSc3nnc4ccccn34)cc(=O)n2c1,.,.,.,.,.,.
O=C(c1cnn2c(C(F)F)cc(-c3ccccc3)nc12)N1CCSCC1,.,.,.,.,.,.
Cc1ccc(CC2CC(=O)N(c3ccc(C)cc3)C2=O)cc1 (stereo unspecified),.,.,.,.,.,.
O=C(O)c1ccc(S(=O)(=O)c2ccc3c(c2)C(=O)N(NC(=O)c2ccccc2)C3=O)cc1,.,.,5.1,.,.,.
O=C(NCc1ccco1)c1cnc2sccn2c1=O,.,.,.,.,.,.
O=C(CSc1ncccc1-c1nc2ccccc2[nH]1)N1CCc2ccccc21,.,.,.,.,.,.
CC(C)(C)n1nnnc1C(c1cc2cc3c(cc2[nH]c1=O)OCCO3)N1CCSCC1 (stereo unspecified),+,.,.,.,.,.
O=C(Nc1ccc(N=Nc2ccccc2)cc1)c1cccc(Cl)c1,.,.,.,.,.,.
O=C(Nc1ccc(Cl)cc1)N(Cc1nnc2n1CCCCC2)c1ccccc1,.,.,5.4,.,.,.
CCC(C)(C)NC(=O)C(c1ccc(C)o1)N(Cc1cccs1)C(=O)Cn1nnc2ccccc21 (stereo unspecified),.,.,10.0,.,.,.
COc1cc(Cl)ccc1OCc1cc(C(=O)N2CCN(C)CC2)no1,.,.,.,.,.,.
O=C(Nc1ccc([N+](=O)[O-])cc1)c1cn(-c2ccccc2)nc1-c1cc2ccccc2o1,.,.,.,.,.,.
CCOC(=O)Cc1c(C)nc2c(-c3ccccc3)c[nH]n2c1=O,/,.,.,.,.,.
CCSc1ccccc1C(=O)NCCc1ccccc1,.,.,.,.,.,.
O=C1OC(c2ccccc2)c2ccccc21 (stereo unspecified),.,.,.,.,.,.
c1ccc2c(c1)ccc1nnc(-c3ccc4c(c3)OCO4)n12,+,.,.,.,.,.
COc1ccc(Nc2c3ccccc3nc3ccccc23)cc1,.,9.2,.,.,.,.
Cc1ccc(CC2CC(=O)N(c3nc4ccccc4n3C)C2=O)cc1 (stereo unspecified),.,.,13.5,.,.,.
CCn1c(SCC(=O)N(C(C)C)C(C)C)nnc1-c1cc2ccccc2cc1O,.,12,.,.,.,.
NC(=O)CSc1nc2ccccc2c(=O)n1Cc1ccccc1,.,.,.,.,.,.
CN(C)c1ccnc2sc3c(NCC(O)CO)ncnc3c12 (stereo unspecified),.,8.3,.,.,.,.
CCC(=O)Nc1cc2c(C)cc(=O)oc2cc1C,+,.,.,.,.,.
CCN(CC)CCCNc1nc(-n2nc(C)cc2C)nc2sc3c(c12)CC(C)(C)OC3,.,.,.,.,.,.
Cc1ccc2c(c1)CCCN2S(=O)(=O)c1cccc(C(=O)Nc2ccccc2C(=O)O)c1,.,.,.,.,.,.
SMILES,Neddylation inh,VIM-2 inh,IMP-1 inh,PolyA inhibitor,proCasp7 act,proCasp3 act
COc1cc(C2C(C#N)=C(N)N(c3cccnc3)C3=C2C(=O)CCC3)ccc1O (stereo unspecified),.,.,.,.,.,.
CCn1c(CSc2nc3ccccc3[nH]2)nc2cc(C(=O)O)ccc21,+,.,.,.,.,.
CCc1c(C)nc2c(-c3ccccc3)c[nH]n2c1=O,+,.,.,.,.,.
CCN(c1ccc(NC(=O)COC(=O)c2ccc(C)s2)cc1)C(C)C,.,.,.,.,.,.
Cc1ccc(C(=O)N2CCN(c3ccc(N4CCOCC4)nn3)CC2)cc1,+,/,/,.,.,.
C[C@H]1CN([C@@H](C)CO)C(=O)CCCn2cc(nn2)CO[C@@H]1CN(C)C(=O)c1cc(-c2ccccc2)on1,.,/,/,/,/,/
CCC(=O)N/C(N)=N/c1nc(C)c2cc(C)c(C)cc2n1,.,10,.,.,.,.
COc1ccc(CC(=O)Oc2ccccc2[N+](=O)[O-])cc1,.,.,13,.,.,.
CC1CCCN(CCCNC(=O)C2CC(=O)N(c3ccc(F)c(Cl)c3)C2)C1 (stereo unspecified),.,.,5.8,.,.,.
CCn1c(SCC(=O)N2CCN(c3ccccc3)CC2)nc2c(c1=O)SC(C)C2 (stereo unspecified),.,.,4.9,.,.,.
c1cncc(Nc2c3ccccc3nc3ccccc23)c1,.,10,.,.,.,.
N#Cc1c(-c2ccncc2)c2c([nH]c1=O)-c1ccccc1OC2,/,.,.,.,.,.
O=S(=O)(O)c1cc(O)c2c(O)c(N=Nc3cc(Cl)ccc3O)c(S(=O)(=O)O)cc2c1,.,.,5.7,.,.,.
COC(=O)c1c(NC(=O)C(=O)N2CCOCC2)sc2c1CCC2,.,11,.,.,.,.
CCOC(=O)C1CCN(C(=O)c2cc3c(=O)n4cccc(C)c4nc3s2)CC1,/,10,.,.,.,.
CCSc1nc(=S)n(Cc2ccccc2)c(C)c1C(C)=O,.,.,.,.,.,.
Cc1ccc2occ(/C=N/NC(=O)c3ccc(Cl)cc3)c(=O)c2c1,.,.,.,.,.,.
COc1ccc2no[n+]([O-])c2c1,/,.,.,73,.,.
Oc1ccc(/C=N/n2c(-c3ccccc3)n[nH]c2=S)cc1Br,.,.,.,?,/,/
COc1ccc(-c2cc3ccccc3n2CC(O)CN2CCC(C)CC2)cc1 (stereo unspecified),.,.,.,.,.,.
COc1ccc(CNc2c(C(=O)O)cnc3c2cnn3C)cc1,.,9.9,.,.,.,.
COc1ccccc1Oc1ccc2c(c1)C(=O)N(c1ccc(Br)c3cccnc13)C2=O,.,.,4.9,.,.,.
CCCS(=O)(=O)N1CCN(Cc2ccncc2)CC1,.,.,5.1,.,.,.
O=C(Nc1ccc(Cl)cc1)N1CC=CCC1,.,.,8.1,.,.,.
O=C(O)c1c(C(=O)O)c(-c2ccc(F)cc2)n2c1CCC2,.,11,.,.,.,.
SMILES,Neddylation inh,VIM-2 inh,IMP-1 inh,PolyA inhibitor,proCasp7 act,proCasp3 act
Cc1cccc(-c2nc(NCCCN(C)C)c3ccccc3n2)c1,.,7.8,.,.,.,.
Cc1cccn2c(=O)c3cc(C(=O)N4CCCCC4)sc3nc12,/,12,.,.,.,.
COc1ccc(Nc2nc(N3CCN(S(C)(=O)=O)CC3)nc3ccccc23)c(OC)c1,/,.,.,.,.,.
CS(=O)(=O)Nc1ccccc1C(=O)Nc1cccc(Cl)c1,+,.,.,.,.,.
O=[N+]([O-])c1ccc(C2=NN(c3ccccc3)C(c3ccco3)C2)cc1 (stereo unspecified),.,.,6.6,.,/,/
COc1cc(C2NC(=S)NC3=C2C(=O)CCC3)ccc1O (stereo unspecified),.,.,.,.,.,.

# Bioassay records as filed in PubChem.
